# Source: PubChem BioAssay (several laboratories)
# Hits are enriched below; roughly 2.7% of the tested compounds scored in any of these assays.
# Tb hexokinase – blocks Trypanosoma brucei hexokinase 1 activity; recombinant TbHK1, G6PDH-coupled NADH A340; inhibition, % at 10 µM; 220,000 compounds, 0.11% hits;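 active = inhibition of 50% or more in the single-dose primary screen; inactive = inhibition below 50%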
# Hck-Nef inh – inhibitors of human Hck kinase activated by Nef | Recombinant Hck-YEEI plus Nef, Z-Lyte FRET kinase assay | inhibition, % at 20 µM | 220,000 compounds, 0.68% hits | AID 463187;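 active = Hck-Nef kinase inhibition above about 50%, limit read from the data; inactive = inhibition below that limit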;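 note: 0% = DMSO with Hck plus Nef and 100% = Hck alone without Nef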
# Target sequence (P08631 whole entry, looked up): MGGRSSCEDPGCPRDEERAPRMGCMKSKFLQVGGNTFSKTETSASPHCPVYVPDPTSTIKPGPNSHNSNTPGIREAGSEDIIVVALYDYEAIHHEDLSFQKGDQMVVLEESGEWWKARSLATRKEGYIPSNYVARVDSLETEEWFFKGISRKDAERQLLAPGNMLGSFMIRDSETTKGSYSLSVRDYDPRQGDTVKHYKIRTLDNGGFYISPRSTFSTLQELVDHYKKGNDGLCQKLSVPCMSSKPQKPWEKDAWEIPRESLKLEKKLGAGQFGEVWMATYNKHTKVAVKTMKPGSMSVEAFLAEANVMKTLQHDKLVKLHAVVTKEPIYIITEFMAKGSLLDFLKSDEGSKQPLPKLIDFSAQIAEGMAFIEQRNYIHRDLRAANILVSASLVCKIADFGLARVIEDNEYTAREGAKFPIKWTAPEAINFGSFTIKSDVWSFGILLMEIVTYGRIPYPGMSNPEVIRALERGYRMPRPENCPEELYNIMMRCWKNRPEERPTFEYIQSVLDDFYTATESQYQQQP
# 14-3-3 Bad PPI – disrupts binding of bovine 14-3-3 zeta to phospho-Bad peptide; P63103; inhibition, % at 21.7 µM; TR-FRET 14-3-3zeta/Dy647-pBad peptide displacement, 1 h; 220,000 compounds, 0.71% hits;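 active = inhibition above about 70%, limit read from the data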;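 note: 0% = full 14-3-3 plus peptide FRET controls and 100% = background without 14-3-3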
# MDM2 E3 inh – blocks human Mdm2 ubiquitin ligase activity | cell-based MDM2 ubiquitination luciferase reporter, 2 h; 0 = plate control, 100 = twice control, blank-subtracted | AID 1230 | Q00987 | signal enhancement, % at 5 µM | 210,000 compounds, 0.11% hits;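 active = signal enhancement of 30% or more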;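 note: luminescence tracks abundance of the self-degrading MDM2-luciferase fusion protein; higher signal means inhibition of MDM2 E3 ligase activity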
#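 System: stable MDM2–luciferase fusion reporter cells / Input: 2000 cells seeded into each well / Schedule: 4 h settle plus 2 h compound, 37 °C / Compound: single-point 5 µM / Buffer or medium: cells held in DMEM / Benchmarks: control and blank well means / Evaluation: percent signal gain over controls, blank-subtracted / Measured by: luciferase luminescence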
# Wee1 degr inh – human Wee1 degradation inhibition, primary screen; AID 1321; reporter increase, % at 5 µM; 220,000 compounds, 1.2% hits; HeLa Luc-Wee1K328M stability, luciferase luminescence; 100% = proteasome inhibitor MG132 effect;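 active = activation above the mean of all tested compounds plus 3 SD, set per screening run, cut at about 8.8% in these data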;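 note: cells exposed to compound for 20 h before luminescence read; 0% = DMSO alone and 100% = MG132 at 30 µM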
# Wee1 degr conf – human Wee1 degradation inhibition, confirmation. shares compounds with Wee1 degr inh. HeLa Luc-Wee1K328M degradation, luminescence; vehicle 0%, proteasome-blocked wells 100%. activation, % at 5 µM. 1,100 compounds, 4% hits. AID 1410; in the data active = activation above about 8.9%
# G6PDH ctr – counter-screen for TbHK1 inhibitors: Leuconostoc G6PDH inhibition | inhibition, % at 10 µM | shares compounds with Tb hexokinase | purified G6PDH, NADH absorbance, 1 h | 210 compounds, 7% hits | AID 2516;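 active = at least 50% inhibition in the glucose-6-phosphate dehydrogenase coupled counterscreen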
# TbHK1 confirm – T. brucei hexokinase 1 inhibition, rescreen. shares compounds with Tb hexokinase. recombinant TbHK1, G6PDH-coupled NADH A340 absorbance. inhibition, % at 10 µM. 210 compounds, 10% hits. AID 2560;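 active = inhibition of at least 50% in both of the two screening runs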;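 note: 0% and 100% set by the maximum and minimum signal control wells on each plate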
# Hck-Nef confirm – Hck-Nef kinase inhibition, confirmation; shares compounds with Hck-Nef inh; Recombinant Hck-YEEI:Nef, Z-Lyte FRET kinase assay; calls only at 10 µM; 1,300 compounds, 28% hits; AID 463188;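 active = average inhibition of at least 50%, with Z-scores no higher than 3 in both the phospho-tyrosine peptide and fluorescence counterscreens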
# * marks the source's active call; other numbers are inactive results; i = inactive; nt = not tested or not shown; + = active, no number.
SMILES,Tb hexokinase,Hck-Nef inh,14-3-3 Bad PPI,MDM2 E3 inh,Wee1 degr inh,others
Nc1cc2nc3ccccc3nc2cc1N,43.9,57.4*,18.4,-22.9,-1.4,Hck-Nef confirm=i
CSc1nnc(C2CCNCC2)n1C,3.8,-1.5,87.2*,-4.1,5.3,
O=C1NC(=S)NC(=O)C1=Cc1ccc2c(c1)CCN2CCCCl,-22.3,79.0*,32.7,-5.4,-2.7,Hck-Nef confirm=+
Cc1cccc(N2CCN(CCc3ccccc3)CC2)c1C,-3.3,0.3,63.3,-14.9,-0.6,
O=C(C(=O)N1CCOCC1)c1cn(Cc2ccc(F)cc2)c2ccccc12,-24.8,25.3,-0.1,nt,11.5*,Wee1 degr conf=-1.8
COc1ccc(-c2cc(=Nc3ccccc3)c3cc(C)ccc3o2)cc1,-5.4,2.4,-0.6,nt,8.7,
NC1=NC(=O)C(c2ccccc2)O1 (stereo unspecified),nt,nt,-0.3,nt,10.2*,
CCOP(=O)(Cc1cc(C(=O)CC)c(C)o1)OCC,-12.0,5.7,6.8,4.2,5.4,
CSc1nc(N2CCN(C)CC2)c2ccccc2n1,-15.0,4.7,-4.5,-16.9,14.5*,Wee1 degr conf=3.3
CN1C2CCC1CC(OC(=O)c1ccc([N+](=O)[O-])cc1)C2 (stereo unspecified),28.1,2.5,-27.0,-8.4,12.6*,Wee1 degr conf=-0.5
O=C(C(=O)N1CCOCC1)c1cn(Cc2ccccc2Cl)c2ccccc12,-5.1,-1.7,-0.4,-27.8,1.3,
Cc1ccsc1C(=O)C1CCCN(Cc2cnc(N3CCCC3)s2)C1 (stereo unspecified),-11.3,19.4,-1.6,2.1,1.5,
Cc1ccc(CC(=O)N2CCN(Cc3ccccc3)CC2)cc1,-1.9,19.7,-14.9,1.3,1.1,
O=C1NC(=O)N(Cc2ccco2)C(=O)/C1=C/c1ccc(-c2cccc([N+](=O)[O-])c2)o1,23.4,52.4*,22.5,-17.5,-2.1,Hck-Nef confirm=+
CCN1CCN(c2nc3ccccc3s2)CC1,5.0,-0.6,-6.9,-14.6,15.2*,Wee1 degr conf=6.1
Brc1ccc(C2N3CCCN23)cc1 (stereo unspecified),-3.7,3.6,-3.5,-10.2,-2.0,
NC(=S)c1cn(C2OC(CO)C(O)C2O)c2ncnc(N)c12 (stereo unspecified),-5.5,95.3*,-5.0,-39.0,-0.3,Hck-Nef confirm=+
CC(C)N1C(=O)/C(=C/C=C/c2ccco2)C(=O)N(Cc2ccco2)C1=O,15.1,1.5,-1.8,13.3,-3.4,
C=CCN1C(=O)/C(=C/c2ccc(N3CCOCC3)o2)C(=O)NC1=S,-4.3,2.7,4.8,-5.3,-0.9,
Cc1ccccc1N1C(=O)NC(=O)/C(=C\c2ccc3c(c2)CCCN3Cc2ccccc2)C1=O,-9.9,6.7,-4.8,0.2,-2.6,
Cc1ccc(-n2c(/C=C/c3ccc4c(c3)OCO4)nc3ccccc3c2=O)cc1,-8.5,0.5,5.2,-13.8,11.1*,Wee1 degr conf=1.4
COc1cccc(N2CCN(Cc3ccc(Cl)cc3)CC2)c1,-0.2,-1.1,33.5,5.2,0.6,
CCc1nnc(NS(=O)(=O)c2ccc(N=Cc3c(O)n(-c4ccc(Cl)cc4)c(=O)[nH]c3=O)cc2)s1,-8.6,55.6*,-17.7,-1.4,-0.7,Hck-Nef confirm=i
O=c1c2ccccc2nc(/C=C/c2ccc(O)cc2)n1-c1cccc(O)c1,-5.0,12.1,-1.1,-3.8,12.4*,Wee1 degr conf=-0.4
COCCCn1c(N)c(C(=O)NCCC(C)C)c2nc3ccccc3nc21,-12.5,50.2*,-1.3,-17.1,-0.7,Hck-Nef confirm=i
SMILES,Tb hexokinase,Hck-Nef inh,14-3-3 Bad PPI,MDM2 E3 inh,Wee1 degr inh,others
O=c1[nH]c(=S)[nH]c(O)c1/C=N/N1CCOCC1,-37.4,9.6,-4.4,-6.9,-1.1,
Cc1cccc(N2C(=O)NC(=O)/C(=C/c3ccc(-c4ccc(C(=O)O)c(Cl)c4)o3)C2=O)c1,-23.9,58.9*,-12.8,17.1,1.9,Hck-Nef confirm=i
Nc1c(C(=O)NCc2ccco2)c2nc3ccccc3nc2n1Cc1ccccc1,-11.8,24.5,5.1,-7.0,3.4,
CC1=CC2/C=C(\C)CCC(O)C(O)/C=C/C(=O)C23C(=O)NC(CC(C)C)C3C1C (stereo unspecified),-3.3,11.2,6.8,4.1,-2.5,
CNS(=O)(=O)c1ccc(N=Cc2c(O)n(-c3ccc(C)cc3)c(=O)[nH]c2=O)cc1,-16.8,17.1,0.4,nt,-3.6,
COC(=O)C(O)(c1ccc(N(C)C(=O)OC(C)C)cc1)C(F)(F)F (stereo unspecified),-6.2,5.6,11.2,-12.7,-0.3,
CC(C)CC(=O)NC(Oc1ccc(Cl)cc1)C(Cl)(Cl)Cl (stereo unspecified),-7.0,-0.4,5.2,-10.4,2.3,
O=c1[nH]c2ccccc2n1CCCN1CCC(n2c(=O)[nH]c3cc(Cl)ccc32)CC1,-2.1,-3.3,92.3*,nt,-2.3,
O=c1[nH]c(=O)n(CCC2=CCCCC2)c(O)c1C=NCc1cccnc1,56.1*,1.6,-5.7,-5.8,-0.1,G6PDH ctr=-8.9;TbHK1 confirm=-6.0
C=CCN1C(=O)NC(=O)/C(=C\c2ccc(-c3ccccc3[N+](=O)[O-])o2)C1=O,-16.4,70.0*,-13.7,-4.4,-1.8,Hck-Nef confirm=+
CCC(=NCCc1c[nH]c2ccccc12)c1c(O)n(C)c(=O)n(C)c1=O,1.8,0.3,-20.6,-13.1,-3.0,
Brc1ccc2c(c1)C(OC1CN3CCC1CC3)c1ccccc1CS2 (stereo unspecified),9.2,2.1,-8.0,-4.1,2.6,
O=C1NC(=O)N(c2cccc(Cl)c2)C(=O)/C1=C\c1ccc(Sc2nc3ccccc3[nH]2)o1,-4.3,9.4,37.7,nt,10.8*,
CC1CC(OC(=O)c2ccccc2)CC(C)N1C (stereo unspecified),3.6,4.5,1.1,29.7,2.7,
O=P(O)(O)COc1ccccc1O,73.4*,10.5,6.9,-12.4,-2.3,G6PDH ctr=-8.1;TbHK1 confirm=-0.9
NP(=O)(Oc1ccccc1Cl)Oc1ccccc1Cl,2.9,-15.3,-4.0,-18.0,-0.6,
Nc1c(C(=O)NCc2ccco2)c2nc3ccccc3nc2n1Cc1ccc(F)cc1,-9.2,56.6*,nt,-2.7,1.7,Hck-Nef confirm=i
O=c1cccc2n1C[C@H]1C[C@@H]2CN2CCCC[C@@H]12,-5.1,20.1,3.5,nt,5.7,
COc1cccc(-n2c(CN3CCN(C)CC3)nc3ccc([N+](=O)[O-])cc3c2=O)c1,-16.9,9.8,15.8,1.6,-0.6,
CCn1c(O)c(C=NCCN2CCOCC2)c(=O)[nH]c1=S,-30.2,5.6,-1.2,-6.9,6.1,
